Data set [1] relates to HeLa. The experiment in a line: Inhibition of MNNG-induced DNA damage in human HeLa cells preincubated for 2 hrs followed by MNNG addition and measured after 2 hrs by comet assay. Format: functional, cell-based. The following applies: time 4.0 hrs. An outline of the steps:
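Alkaline comet assay. HeLa cells were given 50 μM inhibitor or none for 2 h, then 10 μM MNNG for 2 h. Cells were embedded in 1% low-melt agarose and lysed overnight at 4 °C in alkaline lysis solution (pH > 13). Electrophoresis ran at pH > 12, 0.6 V/cm, 25 min. Slides were stained with 2.5 μg/mL PI, imaged by fluorescence microscopy and quantified by image analysis.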

The test system of data set [2] is HeLa. In words: Protection against MNNG-induced parthanatos in human HeLa cells assessed as cell viability preincubated for 3 hrs prior to MNNG addition and measured for 15 mins followed by fresh media replacement for 24 hrs by Hoechst 33342 and propidium iodide staining based flow cytometry analysis (reference value: 20 %). Format: functional. To be noted: time 1635 min; 27.25 h. In a few lines:
(§1)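 HeLa cells in DMEM/10% FBS, 5×10^5 per well, were pretreated 3 h with 100 μM inhibitor, then given 50 μM MNNG for 15 min. Medium was replaced and cells were cultured 24 h. Trypsinized cells were stained with 7 μM Hoechst 33342 and 2 μM PI and analysed by flow cytometry. Hoechst-only cells were counted as live, Hoechst+PI cells as dead.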
(A flow cytometer gives signals particle by particle.)

The test system of data set [3] is HeLa. In words: Protection against MNNG-induced parthanatos in human HeLa cells assessed as cell viability preincubated for 3 hrs prior to MNNG addition and measured for 15 mins followed by fresh media replacement for 24 hrs by Hoechst 33342 and propidium iodide staining based flow cytometry analysis. The data set is classed as functional. The following applies: time 1635.0 min. In a few lines:
as §1

Data set [4] deals with HeLa. In words: Protection against MNNG-induced parthanatos in human HeLa cells assessed as restoration of original phenotype after 0.5 to 3 hrs. The following applies: time 0.5-3 hrs. The data set is classed as functional, cell-based.
The test system of data set [5] is HeLa. In words: Protection against MNNG-induced parthanatos in human HeLa cells assessed as restoration of original phenotype at 3.7 to 100 uM. The data set is classed as functional, cell-based. The following applies: dose 3.7-100 µM, TDE = time-dependent effect.
The target of data set [6] is T1, Macrophage migration inhibitory factor (Homo sapiens) (UniProt P14174).
T1 sequence (whole entry): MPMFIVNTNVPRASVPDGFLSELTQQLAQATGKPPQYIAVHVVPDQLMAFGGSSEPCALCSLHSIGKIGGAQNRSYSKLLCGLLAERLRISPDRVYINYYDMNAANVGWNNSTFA
The experiment in a line: Reversible inhibition of recombinant human MIF tautomerase activity expressed in Escherichia coli BL21 assessed as recovery of enzyme activity at 25 uM using PP as substrate preincubated for 10 mins followed by substrate addition and measured after 20 mins by jump dilution method. The following applies: time 30.0 min.

Data set [7] has as its system HeLa. In words: Inhibition of MIF nuclear translocation in human HeLa cells at 100 uM preincubated for 3 hrs followed by MNNG stimulation for 15 mins by immunofluorescence staining based confocal microscopic analysis. The data set is classed as functional, cell-based. The following applies: time 195.0 min. An outline of the steps:
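HeLa cells on coverslips got ±100 μM inhibitor for 3 h, then MNNG (50 μM, 15 min), and were incubated overnight. They were methanol-fixed and blocked with 2% BSA. MIF was stained with a rabbit polyclonal and Alexa488 secondary, AIF with a mouse monoclonal and Alexa647 secondary, and nuclei with NucBlue. Nuclear localization was imaged by confocal microscopy.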

In data set [8] the test system is HeLa. In words: Inhibition of MNNG-induced DNA damage in human HeLa cells preincubated for 2 hrs followed by MNNG addition by gel electrophoresis assay. Format: functional, cell-based. The following applies: dose 50.0 µM, TDE = time-dependent effect.
The test system of data set [9] is HeLa. The experiment in a line: Induction of DNA damage in human HeLa cells by comet assay. The data set is classed as toxicity, cell-based.
The test system of data set [10] is HeLa. The experiment in a line: Inhibition of MNNG-induced DNA damage in human HeLa cells preincubated for 2 hrs followed by MNNG addition and measured after 2 hrs by gel electrophoresis assay. The data set is classed as functional, cell-based. To be noted: dose 1.2-100 µM, time 4.0 hrs.
In data set [11] the target is T1, Macrophage migration inhibitory factor (Homo sapiens). The experiment in a line: Inhibition of recombinant C-terminal His-tagged human MIF tautomerase activity expressed in Escherichia coli BL21 assessed as residual activity at 10 uM using PP as substrate preincubated for 10 mins and followed by substrate addition and measured for 3 mins by microplate reader analysis relative to control. To be noted: time 13.0 min.

SMILES strings stand for the structures. Active and inactive are the calls of the source. No cut-off for these calls is given here.

Turning to `O=C(Nc1ccccc1)c1ccc(-n2cc(C(=O)NCc3cccs3)nn2)cc1`, the inhibition entry in [1], in data set [6] and in [7] was “Active” in each case. The Activity in data set [2] was 50%; in [3] it was “Dose-Dependent Effect”; in data set [4] it was “Dose-Dependent Effect”; in [5], “Tde”; in [9] it was “Non-Toxic”. For the same compound, the inhibition result is “Tde” in data set [8] and “Dose-Dependent Effect” in data set [10].
In the case of `N#Cc1ccc(-n2cc(C(=O)Nc3ccc(Br)cc3)nn2)cc1`, the Activity in data set [11] amounted to 44%.
Same read-out and setting: to `O=C(NCCc1ccccc1)c1cn(-c2cccc3ncccc23)nn1` belongs 68%.

The record behind these values is ChEMBL document CHEMBL5331118, “Allosteric Inhibitors of Macrophage Migration Inhibitory Factor (MIF) Interfere with Apoptosis-Inducing Factor (AIF) Co-Localization to Prevent Parthanatos” (J Med Chem, 2023).
